In brackets after ≈: the same amount, converted by molar mass. Activity calls are given as the source filed them. No cut-off for these calls is given here.
What was measured:
Saccharomyces cerevisiae [1] = experiment: Antifungal activity against Saccharomyces cerevisiae ATCC 9763 at 50 mg/ml after 72 hrs by agar diffusion test; assay type: functional
Method in brief: (§1)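 Agar diffusion: yeasts grown on yeast peptone dextrose agar and fungi on potato dextrose agar. Wells are filled with […] of compound solution in DMSO at various concentrations, and the clear-zone diameter is measured. Bracketed values give the lowest concentration (mg/ml) that produces a zone >11 mm. A first screen is run at 50 mg/ml.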

Bacillus mycoides [2] = experiment: Antibacterial activity against Bacillus mycoides DSMZ 274 at 2 mg/ml after 24 hrs by agar diffusion test; assay type: functional, organism-based
Method in brief: (§2)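 Agar diffusion: wells in agar filled with […] DMSO solution of compound at various concentrations; diameter of clear zone around application point measured. Bacteria grown 24 h at 37 °C on nutrient agar. Compounds first screened at 50 mg/ml; those active then tested at lower concentrations. Bracketed value = lowest concentration (mg/ml) giving zone >11 mm, reported only if activity retained at ≤1.25 mg/ml.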

Saccharomyces cerevisiae [3] = experiment: Antifungal activity against Saccharomyces cerevisiae ATCC 9763 at 2 mg/ml after 72 hrs by agar diffusion test; assay type: functional, organism-based; method in brief: as §1
Micrococcus luteus [4] = experiment: Antibacterial activity against Sarcina lutea ATCC 9341 at 50 mg/ml after 24 hrs by agar diffusion test; assay type: functional
Method in brief: (§3)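 Agar diffusion: bacteria grown 24 h at 37 °C on nutrient agar. Wells in the agar are filled with […] of compound solution in DMSO at various concentrations. The diameter of the clear zone around the application point is measured. Bracketed values give the lowest concentration (mg/ml) that produces a zone >11 mm. A first screen is run at 50 mg/ml.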

Bacillus cereus [5] = experiment: Antibacterial activity against Bacillus cereus ATCC 11778 at 2 mg/ml after 24 hrs by agar diffusion test; assay type: functional, organism-based; method in brief: as §2
Escherichia coli [6] = experiment: Antibacterial activity against Escherichia coli ATCC 8739 at 2 mg/ml after 24 hrs by agar diffusion test; assay type: functional, organism-based; method in brief: as §2
Penicillium chrysogenum [7] = experiment: Antifungal activity against Penicillium chrysogenum CECT 2802 at 50 mg/ml after 72 hrs by agar diffusion test; assay type: functional; method in brief: as §1
Acinetobacter johnsonii [8] = experiment: Antibacterial activity against Acinetobacter johnsonii ATCC 17909 at 2 mg/ml after 24 hrs by agar diffusion test; assay type: functional; method in brief: as §2
Bacillus cereus [9] = experiment: Antibacterial activity against Bacillus cereus ATCC 11778 at 50 mg/ml after 24 hrs by agar diffusion test; assay type: functional; method in brief: as §2
Priestia megaterium [10] = experiment: Antibacterial activity against Bacillus megaterium NRRL 1353895 at 2 mg/ml after 24 hrs by agar diffusion test; assay type: functional, organism-based; method in brief: as §2
Staphylococcus aureus [11] = experiment: Antibacterial activity against Staphylococcus aureus NRRL B 313 at 2 mg/ml after 24 hrs by agar diffusion test; assay type: functional, organism-based; method in brief: as §3
Bacillus [12] = experiment: Antibacterial activity against Bacillus idosus B 241 at 50 mg/ml after 24 hrs by agar diffusion test; assay type: functional; method in brief: as §2
Candida tropicalis [13] = experiment: Antifungal activity against Candida tropicalis ATCC 20336 at 50 mg/ml after 72 hrs by agar diffusion test; assay type: functional; method in brief: as §1
Bacillus subtilis [14] = experiment: Antibacterial activity against Bacillus subtilis ATCC 6633 at 50 mg/ml after 24 hrs by agar diffusion test; assay type: functional; method in brief: as §2
Acinetobacter johnsonii [15] = experiment: Antibacterial activity against Acinetobacter johnsonii ATCC 17909 at 50 mg/ml after 24 hrs by agar diffusion test; assay type: functional; method in brief: as §2
Candida tropicalis [16] = experiment: Antifungal activity against Candida tropicalis ATCC 20336 at 2 mg/ml after 72 hrs by agar diffusion test; assay type: functional, organism-based; method in brief: as §1
Priestia megaterium [17] = experiment: Antibacterial activity against Bacillus megaterium NRRL 1353895 at 50 mg/ml after 24 hrs by agar diffusion test; assay type: functional; method in brief: as §2
Micrococcus luteus [18] = experiment: Antibacterial activity against Micrococcus luteus ATCC 9631 at 2 mg/ml after 24 hrs by agar diffusion test; assay type: functional, organism-based; method in brief: as §2
Bacillus mycoides [19] = experiment: Antibacterial activity against Bacillus mycoides DSMZ 274 at 50 mg/ml after 24 hrs by agar diffusion test; assay type: functional; method in brief: as §2
Staphylococcus aureus [20] = experiment: Antibacterial activity against Staphylococcus aureus NRRL B 313 at 50 mg/ml after 24 hrs by agar diffusion test; assay type: functional; method in brief: as §3
Escherichia coli [21] = experiment: Antibacterial activity against Escherichia coli ATCC 8739 at 50 mg/ml after 24 hrs by agar diffusion test; assay type: functional; conditions: ATCC 8739, 24 h, read-out: DIZ; method in brief: as §2
Penicillium chrysogenum [22] = experiment: Antifungal activity against Penicillium chrysogenum CECT 2802 at 2 mg/ml after 72 hrs by agar diffusion test; assay type: functional, organism-based; method in brief: as §1
Micrococcus luteus [23] = experiment: Antibacterial activity against Micrococcus luteus ATCC 9631 at 50 mg/ml after 24 hrs by agar diffusion test; assay type: functional; method in brief: as §2
Micrococcus luteus [24] = experiment: Antibacterial activity against Sarcina lutea ATCC 9341 at 2 mg/ml after 24 hrs by agar diffusion test; assay type: functional, organism-based; method in brief: as §2
Bacillus [25] = experiment: Antibacterial activity against Bacillus idosus B 241 at 2 mg/ml after 24 hrs by agar diffusion test; assay type: functional, organism-based; method in brief: as §2
[26] = tested on: Mycobacterium tuberculosis; experiment: Antimycobacterial activity against Mycobacterium tuberculosis H37Rv after 45 days; assay type: functional
Method in brief: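 Canetti proportion method. Compound in DMSO is added to Löwenstein–Jensen egg medium before coagulation (30 min, 85 °C), tested at three levels plus a lower one where needed. Tubes are inoculated with H37Rv at 10⁵ cells/ml and incubated 45 days at 37 °C. Colony counts versus drug-free control give percentage inhibition.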

Bacillus subtilis [27] = experiment: Antibacterial activity against Bacillus subtilis ATCC 6633 at 2 mg/ml after 24 hrs by agar diffusion test; assay type: functional, organism-based; method in brief: as §2
Priestia megaterium [28] = experiment: Antibacterial activity against Bacillus megaterium NRRL 1353895 assessed as concentration required to produce >11 mm of zone of inhibition after 24 hrs by agar diffusion test; assay type: functional; method in brief: as §2
Bacillus [29] = experiment: Antibacterial activity against Bacillus idosus B 241 assessed as concentration required to produce >11 mm of zone of inhibition after 24 hrs by agar diffusion test; assay type: functional; method in brief: as §2
Penicillium chrysogenum [30] = experiment: Antifungal activity against Penicillium chrysogenum CECT 2802 assessed as concentration required to produce >11 mm of zone of inhibition after 72 hrs by agar diffusion test; assay type: functional; method in brief: as §1
Bacillus cereus [31] = experiment: Antibacterial activity against Bacillus cereus ATCC 11778 assessed as concentration required to produce >11 mm of zone of inhibition after 24 hrs by agar diffusion test; assay type: functional; method in brief: as §2
Staphylococcus aureus [32] = experiment: Antibacterial activity against Staphylococcus aureus NRRL B 313 assessed as concentration required to produce >11 mm of zone of inhibition after 24 hrs by agar diffusion test; assay type: functional; method in brief: as §3
Micrococcus luteus [33] = experiment: Antibacterial activity against Micrococcus luteus ATCC 9631 assessed as concentration required to produce >11 mm of zone of inhibition after 24 hrs by agar diffusion test; assay type: functional; method in brief: as §2
Bacillus mycoides [34] = experiment: Antibacterial activity against Bacillus mycoides DSMZ 274 assessed as concentration required to produce >11 mm of zone of inhibition after 24 hrs by agar diffusion test; assay type: functional; method in brief: as §2
Acinetobacter johnsonii [35] = experiment: Antibacterial activity against Acinetobacter johnsonii ATCC 17909 assessed as concentration required to produce >11 mm of zone of inhibition after 24 hrs by agar diffusion test; assay type: functional; method in brief: as §2
Micrococcus luteus [36] = experiment: Antibacterial activity against Sarcina lutea ATCC 9341 assessed as concentration required to produce >11 mm of zone of inhibition after 24 hrs by agar diffusion test; assay type: functional; method in brief: as §2
Candida tropicalis [37] = experiment: Antifungal activity against Candida tropicalis ATCC 20336 assessed as concentration required to produce >11 mm of zone of inhibition after 72 hrs by agar diffusion test; assay type: functional; method in brief: as §1
Bacillus subtilis [38] = experiment: Antibacterial activity against Bacillus subtilis ATCC 6633 assessed as concentration required to produce >11 mm of zone of inhibition after 24 hrs by agar diffusion test; assay type: functional; method in brief: as §2
Saccharomyces cerevisiae [39] = experiment: Antifungal activity against Saccharomyces cerevisiae ATCC 9763 assessed as concentration required to produce >11 mm of zone of inhibition after 72 hrs by agar diffusion test; assay type: functional; method in brief: as §1

Compound: CC[C@H](CO)N1C(=O)c2ccccc2C1=O
- diameter of the inhibition zone (DIZ) (Saccharomyces cerevisiae [1]): inactive
- diameter of the inhibition zone (DIZ) (Bacillus mycoides [2]): inactive
- diameter of the inhibition zone (DIZ) (Saccharomyces cerevisiae [3]): inactive
- diameter of the inhibition zone (DIZ) (Micrococcus luteus [4]): inactive
- diameter of the inhibition zone (DIZ) (Bacillus cereus [5]): inactive
- diameter of the inhibition zone (DIZ) (Escherichia coli [6]): inactive
- diameter of the inhibition zone (DIZ) (Penicillium chrysogenum [7]): inactive
- diameter of the inhibition zone (DIZ) (Acinetobacter johnsonii [8]): inactive
- diameter of the inhibition zone (DIZ) (Bacillus cereus [9]): inactive
- diameter of the inhibition zone (DIZ) (Priestia megaterium [10]): inactive
- diameter of the inhibition zone (DIZ) (Staphylococcus aureus [11]): inactive
- diameter of the inhibition zone (DIZ) (Bacillus [12]): inactive
- diameter of the inhibition zone (DIZ) (Candida tropicalis [13]): inactive
- diameter of the inhibition zone (DIZ) (Bacillus subtilis [14]): inactive
- diameter of the inhibition zone (DIZ) (Acinetobacter johnsonii [15]): inactive
- diameter of the inhibition zone (DIZ) (Candida tropicalis [16]): inactive
- diameter of the inhibition zone (DIZ) (Priestia megaterium [17]): inactive
- diameter of the inhibition zone (DIZ) (Micrococcus luteus [18]): inactive
- diameter of the inhibition zone (DIZ) (Bacillus mycoides [19]): inactive
- diameter of the inhibition zone (DIZ) (Staphylococcus aureus [20]): inactive
- zone of inhibition at 50000 µg/mL (Escherichia coli [21]): 11 mm
- diameter of the inhibition zone (DIZ) (Penicillium chrysogenum [22]): inactive
- diameter of the inhibition zone (DIZ) (Micrococcus luteus [23]): inactive
- diameter of the inhibition zone (DIZ) (Micrococcus luteus [24]): inactive
- diameter of the inhibition zone (DIZ) (Bacillus [25]): inactive
- MIC [26]: > 22.8 µM
- diameter of the inhibition zone (DIZ) (Bacillus subtilis [27]): inactive

Compound: CC[C@H](CO)NCc1c2ccccc2cc2ccccc12
- zone of inhibition at 50000 µg/mL (Saccharomyces cerevisiae [1]; ATCC 9763, 72 h, read-out: DIZ): 32 mm
- diameter of the inhibition zone (DIZ) (Bacillus mycoides [2]): inactive
- Activity (Priestia megaterium [28]): 0.6 mg/mL
- diameter of the inhibition zone (DIZ) (Saccharomyces cerevisiae [3]): inactive
- zone of inhibition at 50000 µg/mL (Micrococcus luteus [4]; ATCC 9341, 24 h, read-out: DIZ): 18 mm
- diameter of the inhibition zone (DIZ) (Bacillus cereus [5]): inactive
- diameter of the inhibition zone (DIZ) (Escherichia coli [6]): inactive
- zone of inhibition at 50000 µg/mL (Penicillium chrysogenum [7]; CECT 2802, 72 h, read-out: DIZ): 16 mm
- diameter of the inhibition zone (DIZ) (Acinetobacter johnsonii [8]): inactive
- zone of inhibition at 50000 µg/mL (Bacillus cereus [9]; ATCC 11778, 24 h, read-out: DIZ): 19 mm
- diameter of the inhibition zone (DIZ) (Priestia megaterium [10]): inactive
- Activity (Bacillus [29]): 1.25 mg/mL
- diameter of the inhibition zone (DIZ) (Staphylococcus aureus [11]): inactive
- Activity (Penicillium chrysogenum [30]): 0.06 mg/mL
- zone of inhibition at 50000 µg/mL (Bacillus [12]; B 241, 24 h, read-out: DIZ): 19 mm
- zone of inhibition at 50000 µg/mL (Candida tropicalis [13]; ATCC 20336, 72 h, read-out: DIZ): 31 mm
- zone of inhibition at 50000 µg/mL (Bacillus subtilis [14]; ATCC 6633, 24 h, read-out: DIZ): 18 mm
- Activity (Bacillus cereus [31]): 0.3 mg/mL
- zone of inhibition at 50000 µg/mL (Acinetobacter johnsonii [15]; ATCC 17909, 24 h, read-out: DIZ): 17 mm
- diameter of the inhibition zone (DIZ) (Candida tropicalis [16]): inactive
- zone of inhibition at 50000 µg/mL (Priestia megaterium [17]; NRRL 1353895, 24 h, read-out: DIZ): 20 mm
- Activity (Staphylococcus aureus [32]): 0.03 mg/mL
- diameter of the inhibition zone (DIZ) (Micrococcus luteus [18]): inactive
- Activity (Micrococcus luteus [33]): 0.3 mg/mL
- Activity (Bacillus mycoides [34]): 0.6 mg/mL
- zone of inhibition at 50000 µg/mL (Bacillus mycoides [19]; DSMZ 274, 24 h, read-out: DIZ): 20 mm
- Activity (Acinetobacter johnsonii [35]): 0.6 mg/mL
- zone of inhibition at 50000 µg/mL (Staphylococcus aureus [20]; NRRL B 313, 24 h, read-out: DIZ): 19 mm
- Activity (Micrococcus luteus [36]): 0.3 mg/mL
- Activity (Candida tropicalis [37]): 0.0125 mg/mL
- zone of inhibition at 50000 µg/mL (Escherichia coli [21]): 12 mm
- Activity (Bacillus subtilis [38]): 0.3 mg/mL
- diameter of the inhibition zone (DIZ) (Penicillium chrysogenum [22]): inactive
- zone of inhibition at 50000 µg/mL (Micrococcus luteus [23]; ATCC 9631, 24 h, read-out: DIZ): 19 mm
- diameter of the inhibition zone (DIZ) (Micrococcus luteus [24]): inactive
- Activity (Saccharomyces cerevisiae [39]): 0.0125 mg/mL
- diameter of the inhibition zone (DIZ) (Bacillus [25]): inactive
- MIC [26]: 17.9 µM (≈ 5 µg/mL)
- diameter of the inhibition zone (DIZ) (Bacillus subtilis [27]): inactive
